# Source: the RNAGym collection of RNA variant scans (doi:10.1126/science.aae0568)
# This sample holds only a part of the variants without activity.
# B1: tRNA (parent)
# chain: GUUCCGUUGGCGUAAUGGUAACGCGUCUCCCUCCUAAGGAGAAGACUGCGGGUUCGAGUCCCGUACGGAACG
# Variants of: B1
# Test: yeast fitness relative to wild type (ratio to wild type); higher = fitter; tRNA-Arg(CCU), competitive growth, 37 C, YPD
# Procedure, shortened: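 Changes in genotype frequencies gave Darwinian fitness relative to wild type. Frequencies were read by 100-nucleotide paired-end sequencing of gene amplicons before and after pooled Saccharomyces cerevisiae strains, carrying tRNA-Arg(CCU) gene variants at the native locus, were competed in YPD at 37°C for 24 hours in six replicates. A genotype was kept only with ≥ 100 starting reads, and estimates < 0.5 were set to 0.5.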
row,Variant,yeast fitness
1,C5A C22A A40G,≤ 0.5
2,C5A U7C C62U,≤ 0.5
3,C5A G6C A37G G52A C55G,≤ 0.5
4,C5A C27U G38A,0.565
5,C5A U13G C34G C62G,≤ 0.5
6,C5A C11G G38C G58C,≤ 0.5
7,C5A G17C G25A,≤ 0.5
8,C5A G52A G68A,≤ 0.5
9,C5A U7C U19C,≤ 0.5
10,C5A U8C A21G A45C G56C C66U,≤ 0.5
11,C5A G39A C49U G67A,≤ 0.5
12,C5A C31G A37G U59A A70C,≤ 0.5
13,C5A C27G C31G U59C,≤ 0.5
14,C5A C11G A45C C66G G68C,≤ 0.5
15,C5A G17C G44A C61U,≤ 0.5
16,C5A C31U U35C A69U,0.539
17,C5A U16A C62U,≤ 0.5
18,C5A G17C C46G C55U,≤ 0.5
19,C5A G17C A70C,≤ 0.5
20,C5A C31G G56C G58C G63A,≤ 0.5
21,C5A C31U G51C,0.807
22,C5A C49A U53G,≤ 0.5
23,C5A C22A,0.831
24,C5A U7C C31U,0.605

row,Variant,yeast fitness
1,C5A G67A A69U,0.523
2,C5A U16G C27U C29U A36U G41A,0.589
3,C5A G12A U35A A42G A65U,≤ 0.5
4,C5A G9C C27A C30U A65G,≤ 0.5
5,C5A C29A C34G,≤ 0.5
6,C5A G17A A42G U64A,0.606
7,C5A C33U U53C,≤ 0.5
8,C5A C24U U35C C61A,≤ 0.5
9,C5A C22U G39A C61U,0.503
10,C5A U19A A20C C24G C34G,≤ 0.5
11,C5A U8C C11U G18A C31A A37U G67C,≤ 0.5
12,C5A C33G C34A A40C,0.567
13,C5A C11U C46U G50C,0.709
14,C5A C30G A43C,≤ 0.5
15,C5A C11U C29U C31U A42C A69C,≤ 0.5
16,C5A G12C C34U A37G,0.562
17,C5A C24G U26A C29G U32A C49U,≤ 0.5
18,C5A G17A A42G,0.555
19,C5A C22G C27G A36U A40C,≤ 0.5
20,C5A G18A C30U G48C,≤ 0.5
21,C5A G18A G25A C31U C61U,0.562
22,C5A C60G G67A,≤ 0.5
23,C5A C33U G50A G52C A65C,≤ 0.5
24,C5A G25C,0.86

row,Variant,yeast fitness
1,C5A G25A,1.03
2,C5A C11G A57G,≤ 0.5
3,C5A C33U C61U,≤ 0.5
4,C5A C22U A57G,0.612
5,C5A U8A U16G A20U A36G A57G G68A,≤ 0.5
6,C5A C34A A43C A45C C46U,0.593
7,C5A U19A C27U C55U,≤ 0.5
8,C5A C24U A43C G58A,≤ 0.5
9,C5A C33G A42C,≤ 0.5
10,C5A C11G C33A G38A,0.552
11,C5A G10A C49A,≤ 0.5
12,C5A C62G,0.778
13,C5A C62A,0.743
14,C5A C22A G50C A69C,0.845
15,C5A G9A C29U,0.547
16,C5A G9C,0.627
17,C5A G9A,0.975
18,C5A G17A C24U A36C,0.538
19,C5A C22G C29G C31G,0.627
20,C5A C24U C46A,0.519
21,C5A U16C A21C C33U A40G G63C,≤ 0.5
22,C5A G17A C49G,0.532
23,C5A G17C G18C,0.579
24,C5A G17C C49U A57C,≤ 0.5

row,Variant,yeast fitness
1,C5A U7C G63C,≤ 0.5
2,C5A C11U C31U C49G C61A,≤ 0.5
3,C5A G12A C24U C29U C30A,≤ 0.5
4,C5A U13C U19C C33G,≤ 0.5
5,C5A C30A C31G A37U C55U A57C C61A,0.55
6,C5A G17C,0.652
7,C5A G17A,0.851
8,C5A G12A G18A A69C,≤ 0.5
9,C5A U7C U59A,≤ 0.5
10,C5A C22G C24G C31U A43U G48A A69U,0.507
11,C5A U7A G52A G67A,≤ 0.5
12,C5A C49U A65C,0.614
13,C5A C24G A70U,≤ 0.5
14,C5A G6C G68U,≤ 0.5
15,C5A G12A C29A G68C,0.689
16,C5A C66A,0.679
17,C5A C66U,0.857
18,C5A C34U A36C A40C C55A C66U,≤ 0.5
19,C5A C22G C27G A36U A40C G67A,≤ 0.5
20,C5A G50A U53C C62A A69U,≤ 0.5
21,C5A C24G A65G C66U,≤ 0.5
22,C5A U16A G17A A42C,≤ 0.5
23,C5A G9C A42C C49G G68A,≤ 0.5
24,C5A U7C C34A G41C C60U A70U,≤ 0.5

row,Variant,yeast fitness
1,C5A U13C,0.926
2,C5A C30G C31G A65C,≤ 0.5
3,C5A G10C U26C G51A,≤ 0.5
4,C5A C34A G68C,≤ 0.5
5,C5A G17C C30A A65C,≤ 0.5
6,C5A G39A G56C,≤ 0.5
7,C5A G52A G63A,≤ 0.5
8,C5A G17C A57U,≤ 0.5
9,C5A C27A C46A C49A C55A,≤ 0.5
10,C5A G39C C46G,0.547
11,C5A C33U C62A,0.542
12,C5A G23A,0.753
13,C5A G23C,0.723
14,C5A C27U,0.815
15,C5A C62U C66G,≤ 0.5
16,C5A G10C G12A G23A U64A,≤ 0.5
17,C5A G56C,0.666
18,C5A G56A,1
19,C5A U13C C29U C66U,0.549
20,C5A U16C A42U A57G,≤ 0.5
21,C5A C30U G68A,≤ 0.5
22,C5A U8C A21G A45C G56C,0.554
23,C5A C29A,0.612
24,C5A G25A U28C C31U A40C A42G A69C,≤ 0.5

row,Variant,yeast fitness
1,C5A G12C U47C,≤ 0.5
2,C5A G41A A70G,0.604
3,C5A C31G G51A,0.577
4,C5A G38A C49U,0.57
5,C5A G18A G25A C31U,≤ 0.5
6,C5A C62U A70C,0.616
7,C5A C55U G63A G67C,≤ 0.5
8,C5A G17C U28C,≤ 0.5
9,C5A C11G C27A C34U G39A,0.683
10,C5A G10C A43G G58C C66G,≤ 0.5
11,C5A C29G A36U A43G,≤ 0.5
12,C5A U16A A42C,≤ 0.5
13,C5A C22U C29U A42U,≤ 0.5
14,C5A G12A U47A,≤ 0.5
15,C5A C30U U54A,0.537
16,C5A G41A A57U,≤ 0.5
17,C5A C22U G39A A69U,≤ 0.5
18,C5A C22A C33U A36C,0.502
19,C5A C24U G25C C30G,≤ 0.5
20,C5A C24U C29U C30A A37C A65C,0.549
21,C5A C34G A43C,≤ 0.5
22,C5A G25A G58C C66U,≤ 0.5
23,C5A C24U G51A,≤ 0.5
24,C5A C24G U26A C29G A43U,≤ 0.5

row,Variant,yeast fitness
1,C5A G17A G18A G25A C55A,0.552
2,C5A G12A A45G,0.551
3,C5A C24U C29U C33U C34G A42U G58A,≤ 0.5
4,C5A C22G U47C,≤ 0.5
5,C5A C34G A37G,≤ 0.5
6,C5A C11U C34A A40U A42U G68A,≤ 0.5
7,C5A U8C U13C A40G,0.522
8,C5A G9C A21U,≤ 0.5
9,C5A G48A C60A,≤ 0.5
10,C5A G12A U35A A42G A65C C66A,0.6
11,C5A G9C A21U A69C,≤ 0.5
12,C5A C22G C49U A57C,0.779
13,C5A C31A C46G,≤ 0.5
14,C5A C22G A37C A40C,0.736
15,C5A C11G A37U C49A,0.515
16,C5A C11U U13C,0.57
17,C5A G10C G17A A40U U64C,0.582
18,C5A G18A C61G U64C,≤ 0.5
19,C5A C22G C24G C31U A43U G48A,0.544
20,C5A C22U G51C,≤ 0.5
21,C5A U13G C34G A45U,0.619
22,C5A C31U C34U C60G G63A,≤ 0.5
23,C5A C55A,0.655
